Compound activity: PubChem, several laboratories
HCV NS3 hel inh – blocks Hepatitis C virus NS3 helicase unwinding; AID 1800; inhibition, % at 10.9 µM; NS3 helicase DNA unwinding, Cy5 molecular beacon fluorescence; actives 0.56% (n = 290,000);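 active = inhibition above the mean of all tested compounds plus 3 SD, set per campaign, cut at about 35% in these data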
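test system = hepatitis C virus NS3 helicase domain fragment enzyme | reagent = annealed dual-labelled DNA beacon duplex, ATP-started | times = 1 h at 25 °C | detection = Cy5 fluorescence, 0 and 60 min reads | read-out basis = percent inhibition from t60/t0 fluorescence ratio | control set = DMSO and thioflavine S | replication = one well per compound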
PP5 inh – blocks human protein phosphatase 5 activity | actives 0.18% (n = 320,000) | inhibition, % at 6.7 µM | AID 1987 | purified PP5c, OMFP substrate fluorescence;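 active = inhibition above the campaign's mean inhibition across all tested compounds plus 3 SD, cut at about 9.5% in these data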
Target sequence (P53041 whole entry, looked up): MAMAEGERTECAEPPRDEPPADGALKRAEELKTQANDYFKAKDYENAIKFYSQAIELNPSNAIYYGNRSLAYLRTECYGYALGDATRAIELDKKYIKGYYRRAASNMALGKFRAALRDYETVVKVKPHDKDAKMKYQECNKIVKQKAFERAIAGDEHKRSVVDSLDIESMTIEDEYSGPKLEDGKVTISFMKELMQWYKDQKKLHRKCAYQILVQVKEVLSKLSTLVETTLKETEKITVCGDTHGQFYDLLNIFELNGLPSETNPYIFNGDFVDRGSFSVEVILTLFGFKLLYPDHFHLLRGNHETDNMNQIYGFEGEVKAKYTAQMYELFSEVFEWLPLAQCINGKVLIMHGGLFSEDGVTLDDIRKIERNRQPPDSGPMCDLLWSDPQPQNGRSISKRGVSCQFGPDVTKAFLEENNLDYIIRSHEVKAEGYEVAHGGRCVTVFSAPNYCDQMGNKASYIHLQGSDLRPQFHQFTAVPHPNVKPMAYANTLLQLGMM
FID counter – counter-screen for HCV NS3 helicase inhibitors: DNA intercalator displacement; DNA fluorescent intercalator displacement, fluorescence; inhibition, % at 7.9 µM; actives 0.17% (n = 290,000); AID 1845; in the data active = inhibition above about 37%;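 note: higher means more ethidium bromide displaced from hairpin DNA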
PP1 inh – counter-screen for PP5 inhibitors: inhibitors of human PP1-alpha. actives 0.9% (n = 320,000). inhibition, % at 6.7 µM. purified PP1alpha, OMFP fluorescence. P62136;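 active = inhibition above the mean inhibition of all tested compounds plus 3 SD, computed separately for each screening campaign, cut at about 15% in these data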
HIF act – HIF pathway transcriptional activation; U2OS HRE-luciferase reporter, luminescence; normalized: DMSO 0%, desferrioxamine 100%; activation, % at 7.5 µM (by protocol); actives 0.32% (n = 300,000); AID 1910;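 active = mean activation of at least 10% of the iron chelator positive control signal, with at least half of replicates also reaching 10%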
PP1 confirm – confirmation of human PP1 phosphatase inhibitors; shares compounds with PP1 inh; purified PP1alpha, OMFP substrate fluorescence; inhibition, % at 6.7 µM; actives 52% (n = 1,900);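 active = mean PP1 inhibition above a set limit taken from the earlier primary screen, cut at about 15% in these data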
PP5 counter – counter-screen for PP1 inhibitors: human PP5 phosphatase inhibition; actives 4% (n = 1,900); shares compounds with PP1 inh; AID 2360; inhibition, % at 6.7 µM; purified PP5c, OMFP fluorescence;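 active = mean PP5 inhibition over triplicate wells above about 9.5% taken from the earlier PP1 screen, limit read from the data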
A number is an active result. Most compounds without a hit are left out; they make up all but 1.9% or so of the library.

Screening C#CCOCCOCCOCCNc1nc(N2CCN(C(=O)C([C@@H](C)CC)n3cc(C(N)CC(C)C)nn3)CC2)nc(N2CCN(C(=O)[C@H](CCC(=O)O)n3cc(C(N)CC(C)C)nn3)CC2)n1 (stereo not given in full) returned HCV NS3 hel inh inactive, PP5 inh inactive, FID counter inactive, PP1 inh inactive and HIF act inactive.
Screening Cc1cc(-c2csc(N)n2)c(C)n1CCc1ccccc1 returned HCV NS3 hel inh inactive, PP5 inh inactive, FID counter inactive, PP1 inh 21.3, HIF act inactive, PP1 confirm 19.5 and PP5 counter inactive.
For CCC(C)[C@H](NC(=O)NC(C)C)C(=O)O (stereo not given in full) the results were HCV NS3 hel inh inactive, PP5 inh inactive, FID counter inactive, PP1 inh inactive and HIF act inactive.
Screening Cc1ccccc1C1C(C#N)=C2N=C(N)c3c(sc4c3CCCCC4)N2C2=C1C(=O)CCC2 (stereo not given) returned HCV NS3 hel inh inactive, PP5 inh inactive, FID counter inactive, PP1 inh 25, HIF act inactive, PP1 confirm 18 and PP5 counter inactive.
For O=c1[nH]c(NNC(=S)NCc2ccccc2)nc2c1C1(CCCCC1)Cc1ccccc1-2 the results were HCV NS3 hel inh inactive, PP5 inh inactive, FID counter inactive, PP1 inh inactive and HIF act inactive.
`Cc1ccc(S(=O)(=O)N2CCOCC2)cc1C(=O)Nc1ccc2c(c1)OCCO2` gave PP5 inh inactive and PP1 inh inactive.
COc1ccc(OCc2cc(C(=O)NCc3cccc(C)n3)no2)c(Cl)c1 was read as HCV NS3 hel inh inactive, PP5 inh inactive, FID counter inactive, PP1 inh inactive and HIF act inactive.
CCOC(=O)c1c(-c2ccc(-c3ccccc3)cc2)csc1NC(=O)C1C2CCC(O2)C1C(=O)O (stereo not given) was read as HCV NS3 hel inh inactive, PP5 inh 11.1, FID counter inactive, PP1 inh 22.2, HIF act inactive, PP1 confirm inactive and PP5 counter inactive.
For CCc1ccccc1OCC(=O)Nc1nc(-c2cccnc2)cs1 the results were HCV NS3 hel inh inactive, PP5 inh 10, FID counter inactive, PP1 inh 45, HIF act inactive, PP1 confirm 44 and PP5 counter inactive.
`CCOC(=O)c1c(C)[nH]c(C(=O)OC/C(O)=C(\C#N)c2nc3ccccc3[nH]2)c1C` gave HCV NS3 hel inh inactive, PP5 inh inactive, FID counter inactive, PP1 inh 20, PP1 confirm inactive and PP5 counter inactive.
For CC1CN(Cc2nnc(-c3ccccc3)o2)CC(C)O1 (stereo not given) the results were HCV NS3 hel inh inactive, PP5 inh inactive, FID counter inactive, PP1 inh inactive and HIF act inactive.
CC1CN(S(=O)(=O)c2ccc(C(=O)OCc3ccc(C#N)cc3)cc2)CC(C)O1 (stereo not given) was read as PP5 inh inactive and PP1 inh inactive.
For COc1ccc(NC(=O)COC(=O)CCCc2c[nH]c3ccccc23)cc1 the results were HCV NS3 hel inh inactive, PP5 inh inactive, FID counter inactive, PP1 inh inactive and HIF act inactive.
Screening Cc1ccc(-c2cc(C(=O)NCc3ccc4c(c3)OCO4)[nH]n2)c(O)c1C returned HCV NS3 hel inh inactive, PP5 inh inactive, FID counter inactive, PP1 inh inactive and HIF act inactive.
Screening CCCOc1ccc(/C=N/Nc2cc(N3CCOCC3)ncn2)c(O)c1 returned HCV NS3 hel inh inactive, PP5 inh inactive, FID counter inactive, PP1 inh 27.3, HIF act inactive, PP1 confirm 22.8 and PP5 counter inactive.
Cc1ccc(Cn2cc(S(=O)(=O)c3ccc(C(C)C)cc3)c(=O)c3cc4c(cc32)OCO4)cc1 was read as HCV NS3 hel inh inactive, PP5 inh inactive, FID counter inactive, PP1 inh 18, HIF act inactive, PP1 confirm 18 and PP5 counter inactive.
Screening Cc1ccc(C)c(S(=O)(=O)N2CCN(CC(=O)NC(=O)NCc3ccco3)CC2)c1 returned HCV NS3 hel inh inactive, PP5 inh inactive, FID counter inactive, PP1 inh inactive and HIF act inactive.
